Laboratory results published in ChEMBL document CHEMBL2380272, “Biological evaluation of bisbenzaldehydes against four Mycobacterium species” (Eur J Med Chem, 2013).
Converted amounts (≈) assume the structure as drawn.

What was measured:
[1] = test system: Mycobacterium tuberculosis; experiment: Antimycobacterial activity against multidrug-resistant Mycobacterium tuberculosis LAM-1 clinical isolate assessed as growth inhibition at 1 to 1.2 uM after 6 days by BACTEC 460-TB method relative to 10 to 100 times diluted untreated control; assay type: functional
Method in brief: (§1)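 BACTEC 460-TB radiometric assay measuring 14CO2 from 14C-palmitic acid. The MDR LAM-1 isolate was precultured to growth index 300, then inoculated into a fresh vial with compound dilutions made in 7H9 + 10% OADC. Final concentrations were 0.4–1.2 µM. GI was read daily. MIC90 and MIC99 came from comparison with untreated controls diluted 10- and 100-fold. A 0.1 µg/mL isoniazid culture served as the resistance control.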

[2] = test system: Mycobacterium tuberculosis; experiment: Antimycobacterial activity against multidrug-resistant Mycobacterium tuberculosis LAM-1 clinical isolate assessed as growth inhibition after 6 days by BACTEC 460-TB method; assay type: functional; settings: LAM-1, 144 h; method in brief: as §1

Row | SMILES | growth inhibition (GI) [1] [%] | MIC90 [2] [µM]
1 | O=Cc1ccc(OCCCCCCCCCCCOc2ccc(C=O)cc2)cc1 | 99 | 0.6 (≈ 0.238 µg/mL)
2 | O=Cc1ccc(OCCCCCCCCCOc2ccc(C=O)cc2)cc1 |  | 0.6 (≈ 0.221 µg/mL)
3 | O=Cc1ccc(OCCCCCCCCCCOc2ccc(C=O)cc2)cc1 |  | 0.6 (≈ 0.229 µg/mL)
4 | O=Cc1ccc(OCCCCCCCCCCCCOc2ccc(C=O)cc2)cc1 | 99 | 0.4 (≈ 0.164 µg/mL)
